# Test results reported in article PMC7596007 (Cell, 2020).
# How the values were obtained:
# [1] = system: cardiovascular and respiratory functions of rats; experiment: Non-invasive measurement of cardiovascular and respiratory functions; assay type: in vivo; settings: rat
# Outline: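 Anaesthetised rats had the neck trimmed for a size-matched collar sensor of a non-invasive pulse oximeter. Recorded heart rate, pulse distention (local blood flow), breath rate and oxygen saturation after test compound or SBECD vehicle. Monitored 60-600 min; maximal signal deflection taken; 1-4 animals per dose.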
# [2] = target: expressed human β-cardiac myosin (Homo sapiens, UniProt P12883); experiment: Actin-activated steady-state ATPase inhibition, expressed human β-cardiac myosin; assay type: biochemical
# Outline: (§1)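 Steady-state actin-activated ATPase measured by NADH-PK/LDH coupled assay at 25°C for 15 min. Buffer: 10 mM MOPS pH 7.0, 4 mM MgCl2, 2 mM β-mercaptoethanol, with 0.5 mM ATP, 25 μM F-actin, 1 mM PEP, 200 μM NADH and 2% PK/LDH. NADH decrease followed at 340 nm; activity taken from linear regression of absorbance over time. Inhibitor added at varied concentrations in DMSO (1% final).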
# [3] = system: skeletal myosin samples from m.vastus lateralis; experiment: Actin-activated ATPase inhibition, human m. vastus lateralis biopsy myosin; assay type: biochemical; settings: patient-derived biopsies; 56% fast isoforms
# [4] = system: spastic rats after pyramidal tract lesion; experiment: Spastic cerebral palsy rat model, cylinder assay; assay type: in vivo; settings: Rat-B and C, three and five hours after oral 20 mg/kg treatment
# NM2C^F490L variant = NM2C^F490L variant (Homo sapiens, UniProt Q7Z406, F490L); experiment: Actin-activated steady-state ATPase inhibition, NM2C F490L variant; assay type: biochemical; settings: expressed variant
# Outline: as §1
# [5] = target: fast skeletal myosin-2 isoforms isolated from rabbit psoas muscle (Oryctolagus cuniculus, UniProt Q28641); experiment: Actin-activated steady-state ATPase inhibition, rabbit psoas skeletal myosin; assay type: biochemical
# Outline: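 Rabbit psoas S1 made by α-chymotrypsin digestion (0.25 mg/ml, 10 min, 25°C), stopped with 3 mM PMSF, then purified on MonoS. Assayed by NADH-PK/LDH coupled ATPase at 25°C for 15 min: 0.5 mM ATP, 25 μM F-actin, 10 mM MOPS pH 7.0, 4 mM MgCl2. Rate read at 340 nm by linear regression; inhibitor at varied concentrations, 1% DMSO.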
# TA98 = experiment: Ames MPF reverse mutagenicity assay, TA98; assay type: cell-based, S.typhimurium; settings: absence and presence of rat liver S9 fraction
# Outline: (§2)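 Ames MPF reverse mutagenicity run per kit instructions on Salmonella TA98 and TA100. Each strain tested without and with phenobarbital/β-naphthoflavone-induced rat liver S9 fraction.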
# [6] = system: rat hindleg isometric force; experiment: Isometric force measurement of rat hindleg; assay type: in vivo
# NM2A = NM2A (Homo sapiens, UniProt P35579); experiment: Actin-activated steady-state ATPase inhibition, NM2A; assay type: biochemical; settings: even at extremely high concentrations
# Outline: as §1
# [7] = system: 23 human hormone nuclear receptors (HNR); experiment: SelectScreen Nuclear Receptor Profiling; assay type: binding; settings: 5 μM; 23 receptors
# Outline: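 Outsourced SelectScreen binding profile on 23 human hormone nuclear receptors; test compound at 5 μM. Mean ± SEM, n = 2.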
# 484 kinases = experiment: SelectScreen Kinase Profiling panel; assay type: biochemical, human; settings: 5 μM
# Outline: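 Outsourced SelectScreen panel of wild-type and common mutant human kinases; test compound at 5 μM. Mean ± SEM, n = 2.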
# [8] = target: β-cardiac myosin isolated from human heart left ventricle (Homo sapiens, UniProt P12883); experiment: Actin-activated ATPase inhibition, human heart left ventricle myosin; assay type: biochemical
# Outline: as §1
# [9] = system: human adult dermal fibroblast (hDFa); experiment: CyQUANT LDH Cytotoxicity assay, dermal fibroblasts; assay type: cell-based; settings: 20 μM and 50 μM, 48 and 120 hours
# Outline: (§3)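 LDH release (CyQUANT kit, per manufacturer) from human adult dermal and lung fibroblasts. Cells exposed to 20 or 50 μM test compound for 48 and 120 h.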
# Caco-2 = Caco-2 permeability assay; assay type: in vitro ADME; settings: faster transfer in the absorptive direction over the excretive direction
# Outline: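 Outsourced Caco-2 permeability, measured apical-to-basolateral and basolateral-to-apical, in the presence of two transporter inhibitors. Mean ± SD, n = 2.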
# [10] = system: 186 different human G-protein-coupled-receptors (GPCRs); experiment: gpcrMAX panel; assay type: cell-based; settings: 5 μM; 186 GPCRs
# Outline: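 gpcrMAX service panel of 186 human GPCRs from 60 families, read in both agonist and inhibition modes; test compound at 5 μM. Mean ± SEM, n = 2.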
# NM2B = NM2B (Homo sapiens, UniProt P35580); experiment: Actin-activated steady-state ATPase inhibition, NM2B; assay type: biochemical; settings: even at extremely high concentrations
# Outline: as §1
# TA100 = experiment: Ames MPF reverse mutagenicity assay, TA100; assay type: cell-based, S.typhimurium; settings: absence and presence of rat liver S9 fraction
# Outline: as §2
# smooth muscle myosin-2 = smooth muscle myosin-2 (Gallus gallus, UniProt P10587); experiment: Actin-activated steady-state ATPase inhibition, smooth muscle myosin; assay type: biochemical, chicken; settings: even at extremely high concentrations
# Outline: as §1
# [11] = system: spastic rats after pyramidal tract lesion; experiment: Spastic cerebral palsy rat model, open-field gait analysis; assay type: in vivo; settings: for ratio of left turns: Rat-A, 15% before
# Outline: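 Spasticity induced in rats by stereotaxic injection of 15 μl ethanol into the left pyramidal tract (ML −0.8, AP −10, DV 9.7 mm from dura). Rats filmed for 15 min in an 80×80 cm open field with transparent floor, with deep-learning 3D paw tracking. Gait parameters Z-scored and run through PCA. Falls and cramps normalised to distance. Oral 15 or 20 mg/kg; recorded before and 1-21 h after dosing.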
# [12] = Concentration measurement from tissue samples; assay type: in vivo; settings: rat
# Outline: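 Male Wistar rats (200-250 g) dosed i.p. or orally, over-anaesthetised; tissues collected and frozen at −80°C. Extracts chloroform-dried, taken up in 50/50 water-acetonitrile, sonicated, centrifuged, then ultracentrifuged (60,000 rpm, 10°C, 60 min). HPLC-MS on RP-18 column, isocratic 50% H2O (0.1% TFA)/50% ACN (0.09% TFA), 0.5 ml/min. Quantified from 400 nm peak area against a calibration curve.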
# [13] = system: skeletal myosin samples from m.soleus; experiment: Actin-activated ATPase inhibition, human m. soleus biopsy myosin; assay type: biochemical; settings: patient-derived biopsy; 28% fast isoforms
# hERG potassium channel = hERG potassium channel (Homo sapiens, UniProt Q12809); experiment: Predictor hERG Fluorescence Polarization Assay; assay type: binding; settings: up to 5 μM
# Outline: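 Outsourced hERG fluorescence-polarisation binding assay, test compound up to 5 μM. Mean ± SEM, n = 2.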
# [14] = target: slow skeletal/β-cardiac myosin isolated from left ventricle of porcine heart (Sus scrofa, UniProt P79293); experiment: Actin-activated steady-state ATPase inhibition, porcine cardiac myosin; assay type: biochemical; settings: even at extremely high concentrations
# [15] = target: human non-muscle myosin-2C (NM2C) (Homo sapiens, UniProt Q7Z406); experiment: Actin-activated steady-state ATPase inhibition, NM2C wild type; assay type: biochemical; settings: wild-type form
# Outline: as §1
# [16] = system: human adult lung (hLFa) fibroblast; experiment: CyQUANT LDH Cytotoxicity assay, lung fibroblasts; assay type: cell-based; settings: 20 μM and 50 μM, 48 and 120 hours
# Outline: as §3
# Sequence of expressed human β-cardiac myosin (P12883 85-778 limits assumed): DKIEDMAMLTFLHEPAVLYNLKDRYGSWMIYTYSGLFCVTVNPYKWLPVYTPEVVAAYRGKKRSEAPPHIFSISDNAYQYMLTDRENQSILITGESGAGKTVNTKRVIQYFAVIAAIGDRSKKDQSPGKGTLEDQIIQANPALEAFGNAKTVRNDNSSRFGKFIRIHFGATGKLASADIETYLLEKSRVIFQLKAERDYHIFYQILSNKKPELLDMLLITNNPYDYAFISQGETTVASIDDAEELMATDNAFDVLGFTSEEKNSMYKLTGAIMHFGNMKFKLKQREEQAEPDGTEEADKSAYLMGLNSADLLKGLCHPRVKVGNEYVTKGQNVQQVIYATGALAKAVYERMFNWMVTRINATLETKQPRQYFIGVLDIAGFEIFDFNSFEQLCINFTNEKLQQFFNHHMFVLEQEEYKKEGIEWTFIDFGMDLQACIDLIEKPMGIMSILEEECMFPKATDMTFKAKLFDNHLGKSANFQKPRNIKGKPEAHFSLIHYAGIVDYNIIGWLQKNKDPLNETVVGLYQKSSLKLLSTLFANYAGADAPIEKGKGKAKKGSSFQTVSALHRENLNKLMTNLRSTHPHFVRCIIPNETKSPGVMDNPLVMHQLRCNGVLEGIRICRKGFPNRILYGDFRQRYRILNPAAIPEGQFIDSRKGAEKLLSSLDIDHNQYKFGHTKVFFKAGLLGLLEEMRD
# Sequence of expressed human β-cardiac myosin (P08590 whole entry partner): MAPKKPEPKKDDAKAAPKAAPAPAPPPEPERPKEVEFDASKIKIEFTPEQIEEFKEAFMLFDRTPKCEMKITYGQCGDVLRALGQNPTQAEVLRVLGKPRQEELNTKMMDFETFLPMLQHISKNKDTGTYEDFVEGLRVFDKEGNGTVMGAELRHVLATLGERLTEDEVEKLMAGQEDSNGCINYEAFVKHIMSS
# Sequence of β-cardiac myosin isolated from human heart left ventricle (P12883 85-778 limits assumed): as the sequence (P12883 85-778 limits assumed) above
# Sequence of β-cardiac myosin isolated from human heart left ventricle (P08590 whole entry partner): as the sequence (P08590 whole entry partner) above
# Sequence of human non-muscle myosin-2C (NM2C) (Q7Z406 1-799): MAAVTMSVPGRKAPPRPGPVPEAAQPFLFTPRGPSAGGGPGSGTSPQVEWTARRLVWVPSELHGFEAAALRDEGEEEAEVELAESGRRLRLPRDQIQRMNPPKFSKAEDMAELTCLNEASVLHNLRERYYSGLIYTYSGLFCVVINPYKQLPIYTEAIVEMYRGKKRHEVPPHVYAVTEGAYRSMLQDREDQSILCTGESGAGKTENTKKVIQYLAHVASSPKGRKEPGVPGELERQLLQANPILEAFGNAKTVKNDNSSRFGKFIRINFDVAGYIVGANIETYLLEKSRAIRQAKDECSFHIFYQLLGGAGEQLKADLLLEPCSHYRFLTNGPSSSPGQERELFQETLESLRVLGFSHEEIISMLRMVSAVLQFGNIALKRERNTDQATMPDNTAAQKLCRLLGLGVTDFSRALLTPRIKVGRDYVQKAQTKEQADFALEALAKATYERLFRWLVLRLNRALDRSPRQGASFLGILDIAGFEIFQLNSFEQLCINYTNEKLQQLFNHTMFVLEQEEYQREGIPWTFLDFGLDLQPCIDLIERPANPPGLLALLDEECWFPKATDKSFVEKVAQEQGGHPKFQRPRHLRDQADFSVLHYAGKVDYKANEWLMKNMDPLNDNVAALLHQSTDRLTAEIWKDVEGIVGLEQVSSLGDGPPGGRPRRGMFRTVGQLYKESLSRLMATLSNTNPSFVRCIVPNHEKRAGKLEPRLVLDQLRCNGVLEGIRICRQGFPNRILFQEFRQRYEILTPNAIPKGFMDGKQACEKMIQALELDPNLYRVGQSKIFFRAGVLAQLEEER
# Sequence of fast skeletal myosin-2 isoforms isolated from rabbit psoas muscle (Q28641 1-813): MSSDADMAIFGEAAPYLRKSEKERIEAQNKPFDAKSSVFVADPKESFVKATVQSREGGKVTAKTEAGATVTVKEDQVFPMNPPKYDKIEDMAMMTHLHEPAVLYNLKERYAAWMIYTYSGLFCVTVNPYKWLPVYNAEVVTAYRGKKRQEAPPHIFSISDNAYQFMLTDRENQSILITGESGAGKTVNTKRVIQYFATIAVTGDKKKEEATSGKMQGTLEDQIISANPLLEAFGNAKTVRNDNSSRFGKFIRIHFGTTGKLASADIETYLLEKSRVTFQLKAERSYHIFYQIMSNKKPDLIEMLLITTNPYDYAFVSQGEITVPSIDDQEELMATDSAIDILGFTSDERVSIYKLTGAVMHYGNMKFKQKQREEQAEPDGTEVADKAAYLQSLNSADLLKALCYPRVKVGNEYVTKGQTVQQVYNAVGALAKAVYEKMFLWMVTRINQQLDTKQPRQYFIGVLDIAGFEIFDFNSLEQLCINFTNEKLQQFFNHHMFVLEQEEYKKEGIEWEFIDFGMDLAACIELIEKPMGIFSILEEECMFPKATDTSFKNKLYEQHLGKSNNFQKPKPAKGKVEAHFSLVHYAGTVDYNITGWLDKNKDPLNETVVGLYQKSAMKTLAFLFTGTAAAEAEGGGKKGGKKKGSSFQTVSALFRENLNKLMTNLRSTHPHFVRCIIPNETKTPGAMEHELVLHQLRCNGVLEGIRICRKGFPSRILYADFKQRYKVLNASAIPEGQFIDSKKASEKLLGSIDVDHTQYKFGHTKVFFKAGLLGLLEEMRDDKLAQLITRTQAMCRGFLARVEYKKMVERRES
# Sequence of fast skeletal myosin-2 isoforms isolated from rabbit psoas muscle (P02602 52-192 partner): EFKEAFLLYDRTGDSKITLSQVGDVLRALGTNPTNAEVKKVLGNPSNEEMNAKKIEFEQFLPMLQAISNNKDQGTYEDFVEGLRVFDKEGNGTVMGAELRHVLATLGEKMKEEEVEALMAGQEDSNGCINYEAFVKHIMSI
# Sequence of NM2B (P35580 1-782): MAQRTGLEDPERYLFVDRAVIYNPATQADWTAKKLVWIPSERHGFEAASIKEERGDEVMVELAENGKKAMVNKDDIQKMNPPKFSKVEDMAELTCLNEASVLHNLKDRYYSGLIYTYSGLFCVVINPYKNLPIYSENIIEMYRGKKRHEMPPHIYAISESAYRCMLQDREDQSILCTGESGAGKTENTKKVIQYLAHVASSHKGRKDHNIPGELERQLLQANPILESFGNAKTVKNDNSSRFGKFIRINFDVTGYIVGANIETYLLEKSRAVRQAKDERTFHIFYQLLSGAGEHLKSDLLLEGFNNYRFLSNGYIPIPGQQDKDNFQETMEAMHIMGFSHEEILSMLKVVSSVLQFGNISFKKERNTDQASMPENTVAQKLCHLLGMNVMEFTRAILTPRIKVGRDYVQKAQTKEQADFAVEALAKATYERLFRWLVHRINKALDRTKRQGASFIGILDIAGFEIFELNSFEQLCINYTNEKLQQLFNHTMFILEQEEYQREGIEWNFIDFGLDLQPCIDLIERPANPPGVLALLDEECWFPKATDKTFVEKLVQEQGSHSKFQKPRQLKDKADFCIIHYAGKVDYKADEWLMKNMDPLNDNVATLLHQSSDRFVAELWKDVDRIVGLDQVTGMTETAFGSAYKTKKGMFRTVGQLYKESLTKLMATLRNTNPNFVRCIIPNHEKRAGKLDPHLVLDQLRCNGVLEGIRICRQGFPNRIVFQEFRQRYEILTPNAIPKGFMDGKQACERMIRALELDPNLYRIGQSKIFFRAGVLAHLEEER
# Sequence of NM2A (P35579 1-775): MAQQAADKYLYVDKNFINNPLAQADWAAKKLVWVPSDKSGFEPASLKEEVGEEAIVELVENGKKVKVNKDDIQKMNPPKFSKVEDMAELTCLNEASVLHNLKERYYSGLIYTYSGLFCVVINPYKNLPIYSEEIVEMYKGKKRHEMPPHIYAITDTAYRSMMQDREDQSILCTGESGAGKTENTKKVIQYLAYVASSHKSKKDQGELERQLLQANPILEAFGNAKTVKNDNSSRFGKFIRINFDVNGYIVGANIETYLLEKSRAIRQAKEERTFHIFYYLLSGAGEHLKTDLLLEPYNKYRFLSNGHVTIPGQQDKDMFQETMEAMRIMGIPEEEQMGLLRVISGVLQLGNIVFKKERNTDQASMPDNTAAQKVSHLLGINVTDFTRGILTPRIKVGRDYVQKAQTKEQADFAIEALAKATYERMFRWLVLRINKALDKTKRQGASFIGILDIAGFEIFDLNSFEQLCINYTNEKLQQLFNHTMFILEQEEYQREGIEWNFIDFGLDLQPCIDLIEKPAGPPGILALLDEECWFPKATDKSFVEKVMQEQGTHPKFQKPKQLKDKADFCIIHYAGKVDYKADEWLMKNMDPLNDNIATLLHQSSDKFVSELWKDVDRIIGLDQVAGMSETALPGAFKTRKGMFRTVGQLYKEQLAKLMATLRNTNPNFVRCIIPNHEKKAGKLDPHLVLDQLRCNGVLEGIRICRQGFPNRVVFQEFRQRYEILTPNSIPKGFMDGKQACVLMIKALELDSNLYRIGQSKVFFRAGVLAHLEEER
# Sequence of NM2C^F490L variant (Q7Z406 1-799 F490L): as the sequence (Q7Z406 1-799) above, with F490L counted along it
smiles,measurement,setting,value
"Cc1ccc2c(c1)C(=O)[C@]1(O)CCN(c3ccc(N)cc3)C1=N2 [AmBleb, para-aminoblebbistatin, reference compound]",time to death due to heart failure,[1]; 16 mg/kg,≤ 15 min
Cc1cc2c(s1)N=C1N(c3ccc(N4CCOCC4)cc3)CC[C@@]1(O)C2=O [MPH-220],ATPase activity inhibition of expressed human β-cardiac myosin,[2],essentially unaffected
same,ATPase inhibition of m.vastus lateralis myosin sample,[3],70%
same,"standing up in the cylinder, wall touches with both forepaws",[4],same number of events as their healthy littermates
same,ATPase sensitivity of NM2C F490L variant,NM2C^F490L variant,became sensitive
same,"ATPase inhibition of fast skeletal myosin (selectivity, in words)",[5],selective inhibition
same,"mutagenicity, frameshift (TA98)",TA98,Lack of mutagenicity
same,isometric force decrease τi.p.,"[6]; 18 mg/kg, intraperitoneal injection in 200 μl DMSO, anesthetized rats",34 min
same,"leg phase before force decrease, corresponding to absorption","[6]; 18 mg/kg, oral in 30% SBECD",17 min
same,isometric force decrease τp.o.,"[6]; 18 mg/kg, orally through gavage tube in 30% SBECD, anesthetized rats",53 min
same,persistence of decreased force,"[6]; rat hindleg, oral treatment",more than 10 hours
same,ATPase activity inhibition of NM2A,NM2A,did not inhibit
same,effect on hormone nuclear receptors,[7],remained unaffected
same,effect on cardiovascular and respiratory functions,[1]; 18 mg/kg,neither 13 mg/kg MPH-188 (H) nor 18 mg/kg MPH-220 (I) had any significant effect
same,cardiac and respiratory functions versus excipient control,[1]; 10-hour experiments under anesthesia,neither cardiac nor respiratory functions differed significantly
same,maximum decrease in heart rate and blood flow parameters,[1]; 10-hour-long anesthesia,≤ 25%
same,cardiac function,[1]; concentration range effective in force relaxation,not perturbed
same,kinase inhibition,484 kinases,≤ 20%
same,ATPase inhibition of human heart left ventricle β-cardiac myosin (in words),[8],unaffected
same,cytotoxicity (LDH),[9],not toxic
same,Caco-2 permeability,Caco-2,highly permeable
same,GPCR inhibition or activation,[10],≤ 30%
same,ATPase activity inhibition of NM2B,NM2B,did not inhibit
same,"mutagenicity, base-pair substitution (TA100)",TA100,Lack of mutagenicity
same,ATPase activity inhibition of smooth muscle myosin-2,smooth muscle myosin-2,did not inhibit
same,ratio of left turns,[11]; 40 minutes after 15 mg/kg treatment,38%
same,ratio of left turns,[11]; three hours after 15 mg/kg treatment,51%
same,relative frequency of random falling and spontaneous cramping,"[11]; Rat-C, 20 mg/kg, open field test",decreased drastically
same,persistence of enhanced gait functions,"[11]; Rat-D, 20 mg/kg",persistent for five hours
same,PC1 scores (major gait component),"[11]; global PCA, 20 mg/kg oral",significantly decreased
same,time of maximal effect on PC1 scores,"[11]; global PCA, 20 mg/kg oral",3 h
same,concentration in the diaphragm,[12],much lower compared to other striated muscle samples
same,concentration in the liver,[12],only temporarily elevated
same,concentration in target muscles relative to the inhibitory constant [IC50],[12]; after 3 hours,10 fold
same,elimination from blood and other tissues,[12]; after 3 hours,completely eliminated
same,concentration in cardiac tissue,[12]; high doses (up to 130 mg/kg),3000 to 7000 nM
same,accumulation in skeletal muscle samples over other tissues,"[12]; versus brain, heart, kidney and blood",few-fold accumulation
same,ATPase inhibition of m.soleus myosin sample,[13],29%
same,hERG potassium channel inhibition,hERG potassium channel,did not observe inhibition
same,ATPase activity inhibition of cardiac myosin,[14],did not inhibit
same,ATPase activity inhibition of NM2C,[15],not inhibited
same,cytotoxicity (LDH),[16],not toxic
"Cc1ccc2c(c1)C(=O)C1(O)CCN(c3ccccc3)C1=N2 (stereo not drawn) [blebbistatin, reference compound]",ATPase activity inhibition of expressed human β-cardiac myosin,[2],completely blocked
same,ATPase inhibition of m.vastus lateralis myosin sample,[3],more than 90%
same,ATPase activity reduction of human cardiac myosin sample,[8]; human heart left ventricle,more than 90%
